In ChEMBL document CHEMBL1150225, “Cytotoxic cholestane glycosides from the bulbs of Ornithogalum saundersiae” (J Nat Prod, 2001):

Test system: HL-60
Experiment: Cytotoxicity against human HL60 cells after 72 hrs by MTT assay
Format: functional, cell-based
Conditions: HL-60, 72 h
How it was run: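 HL-60 leukemia cells kept in RPMI 1640 with 10% fetal bovine serum, L-glutamine, 100 units/mL penicillin and 100 μg/mL streptomycin. Cells at 3 × 10^4 cells/mL exposed continuously to compound for 72 h. Growth read by MTT reduction. IC50 (50% inhibition) calculated from each compound's dose–response curve.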

SMILES	IC50 [µM]
CC(C)CCC(O)[C@@H](C)[C@@]1(O)[C@@H](O[C@@H]2OC[C@H](O)[C@H](O[C@@H]3OC[C@@H](O)[C@H](O)[C@H]3O)[C@H]2O)C[C@H]2[C@@H]3CC=C4C[C@@H](O)CC[C@]4(C)[C@H]3CC[C@@]21C (some centres not stated)	8.3
CC(C)CCC(=O)[C@@H](C)[C@@]1(O)[C@@H](O[C@@H]2OC[C@H](O)[C@H](O[C@@H]3OC[C@@H](O[C@@H]4O[C@H](CO)[C@@H](O)[C@H](O)[C@H]4O)[C@H](O)[C@H]3O)[C@H]2O)C[C@H]2[C@@H]3CC=C4C[C@@H](O)CC[C@]4(C)[C@H]3CC[C@@]21C	> 10
